Results from PMC7644900 (Heliyon, 2020).

How the values were obtained:
[1] = tested on: K. pneumonia (ATCC 13883); assay: Antibacterial broth-dilution MIC; format: cell-based, Klebsiella pneumonia
Procedure, shortened: (§1)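 Broth-dilution in 96-well plates against S. aureus ATCC 29213, B. cereus ATCC 10876, E. coli ATCC 22922, K. pneumoniae ATCC 13883 and P. aeruginosa. Test compound concentrations spanned 10–100 mM. CTAB served as positive control and DMSO as negative control. Activity was reported as minimum inhibitory concentration.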

[2] = tested on: S.aureus (ATCC 29213); assay: Antibacterial broth-dilution MIC; format: cell-based, Staphylococcus aureus
Procedure, shortened: as §1

[3] = tested on: P. aeruginosa (ATCC 27853); assay: Antibacterial broth-dilution MIC; format: cell-based, Pseudomonas aeruginosa
Procedure, shortened: as §1

[4] = tested on: B.cereus (ATCC 10876); assay: Antibacterial broth-dilution MIC; format: cell-based, Bacillus cereus
Procedure, shortened: as §1

[5] = tested on: E. coli (ATCC 22922); assay: Antibacterial broth-dilution MIC; format: cell-based, Escherichia coli
Procedure, shortened: as §1

[6] = target: T1, bovine serum albumin (BSA) (Bos taurus, UniProt P02769); assay: Thermodynamic BSA binding studies; details: for ΔH (enthalpy change) / ΔS (entropy change): van't Hoff, 298-313 K
Procedure, shortened: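 BSA (10 μM) in phosphate buffer pH 7.4 in a 1.0 cm quartz cuvette. Excitation 295 nm, emission scanned 300–400 nm at 298, 308 and 313 K. Titrated with 15 μL of test compound. Binding constants were taken at each temperature, with ΔG = −RT lnKa. ΔH and ΔS were calculated from the Ka values across the three temperatures.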

[7] = target: T1, bovine serum albumin (BSA); assay: Competitive BSA binding experiments using site markers warfarin and ibuprofen; details: 298 K
[8] = target: T1, bovine serum albumin (BSA); assay: BSA steady state/intrinsic fluorescence quenching study; format: binding; details: 298 K; for bimolecular quenching constant Kq x 10^12: pH 7.4, τ0 10^−8 s; for Stern-Volmer constant Ksv x 10^4 / binding constant Ka: phosphate buffer pH 7.4
Procedure, shortened: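 BSA (10 μM stock) in phosphate buffer pH 7.4 in a 1.0 cm quartz cuvette at 298 K. Intrinsic fluorescence: excitation 295 nm, scan 300–400 nm, intensity read at 336 nm. Slits were 10 nm (excitation) and 5.0 nm (emission). Titrated with test compound stock (0.001 M) and read after each addition. Ksv and Kq were obtained from Stern-Volmer plots of F0/F versus quencher concentration.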

[9] = tested on: HaCaT cells; assay: In-vitro cytotoxicity MTT assay; format: cell-based, human
Procedure, shortened: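 HaCaT cells in DMEM with FBS, glutamine and penicillin/streptomycin were seeded one day earlier and incubated 24 h. Exposed to test compound (20–1.25 mg/mL), 4% ethyl acetate blank or 20% DMSO control for 24 h at 37 °C, 5% CO2. Morphology was checked by microscopy. After PBS wash, MTT (1 mg/mL) was added for 2 h, dissolved in isopropanol and absorbance read. Mean of 3 wells, ≥3 independent experiments.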

[10] = Critical micelle concentration by pyrene fluorescence probe; format: physicochemical; details: 25 °C, pyrene as probe
Procedure, shortened: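 Pyrene probe (0.1 mM methanol stock) was dried in vials, then test compound solutions were added to give 1.6 μM final pyrene. Mixed on an orbital shaker for 24 h and measured at 298 K. Excitation 334 nm, emission 350–450 nm, slits 5.0/2.5 nm. CMC was taken from the plot of I1 (373 nm)/I3 (384 nm) versus concentration.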

[11] = in the presence of Ibuprofen (site II marker)
[12] = in the presence of Warfarin (site I marker)

T1 sequence (P02769 25-607): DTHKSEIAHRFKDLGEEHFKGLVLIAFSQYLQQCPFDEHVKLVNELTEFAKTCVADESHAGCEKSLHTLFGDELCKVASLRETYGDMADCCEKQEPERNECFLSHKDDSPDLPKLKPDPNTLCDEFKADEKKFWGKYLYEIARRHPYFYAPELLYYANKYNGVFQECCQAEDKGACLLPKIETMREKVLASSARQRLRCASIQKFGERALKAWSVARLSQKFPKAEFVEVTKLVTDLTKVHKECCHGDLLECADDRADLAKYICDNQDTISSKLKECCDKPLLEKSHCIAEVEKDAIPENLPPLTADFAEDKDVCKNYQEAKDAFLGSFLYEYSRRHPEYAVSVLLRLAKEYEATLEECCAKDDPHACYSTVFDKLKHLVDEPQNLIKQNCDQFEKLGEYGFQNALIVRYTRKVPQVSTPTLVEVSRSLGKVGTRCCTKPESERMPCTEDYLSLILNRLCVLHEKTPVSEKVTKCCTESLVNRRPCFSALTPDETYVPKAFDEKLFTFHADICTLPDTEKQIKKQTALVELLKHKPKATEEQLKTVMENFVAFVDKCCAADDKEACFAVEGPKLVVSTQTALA

Molecule | Ka ([6]; 298 K) [M⁻¹] | ln Ka ([6]; 298 K) | ΔG (free energy) ([6]; 298 K) [KJmol^−1] | Ka ([6]; 308 K) [M⁻¹] | ln Ka ([6]; 308 K) | ΔG (free energy) ([6]; 308 K) [KJmol^−1] | Ka ([6]; 313 K) [M⁻¹] | ln Ka ([6]; 313 K) | ΔG (free energy) ([6]; 313 K) [KJmol^−1] | ΔH (enthalpy change) [6] [KJmol^−1] | ΔS (entropy change) [6] [Jmol^−1K^−1] | MIC ([1]; Gram-negative) [µM] | MIC ([2]; Gram-positive) [µM] | Ka ([7]; Blank (no site marker)) [M⁻¹] | Ka [7, 11] [M⁻¹] | Ka [7, 12] [M⁻¹] | MIC ([3]; Gram-negative) [µM] | bimolecular quenching constant Kq x 10^12 [8] | Stern-Volmer constant Ksv x 10^4 [8] | binding constant Ka [8] [M⁻¹] | also measured
CCCCCCCCCCCCCCCC[N+](C)(C)C [+ve control, Cetyltrimethylammonium bromide, reference compound] |  |  |  |  |  |  |  |  |  |  |  |  |  |  |  |  |  |  |  |  | MIC ([1]; Klebsiella pneumoniae, ATCC13883): 10.7 µM; MIC ([2]; Staphylococcus aureus, ATCC29213): 15.2 µM; MIC ([3]; Pseudomonas aeruginosa, ATCC27853): 171 µM; MIC ([4]; Bacillus cereus, ATCC10876): 12.3 µM; MIC ([5]; Escherichia coli, ATCC22922): 686 µM
Didecanoyl 2,2′-disulfanediyldibenzamide [Compound 2] | 225000 | 12.32 | -30.60 | 3580 | 8.18 | -20.76 | 405 | 6.00 | -15.77 | -325.26 | -988.78 | 26300 | 5400 | 429000 | 64600 | 15700 | 25600 | 2.26 x 10^12 M^−1s^−1 | 2.26 x 10^4 M^−1 | 225000 | MIC ([4]; Gram-positive): 2530 µM; % Cell Viability ([9]; 2.5, 24 h): 100.0%; % Cell Viability ([9]; 5, 24 h): 100.0%; % Cell Viability ([9]; 10, 24 h): 63.7%; toxicity to the cells (in words) ([9]; at a concentration of <10 mg/ml): non-toxic; MIC ([5]; Gram-negative): >25300 µM
Dioctyl 2,2′-disulfanediyldibenzamide [Compound 1] | 5470 | 8.61 | -21.68 | 3250 | 8.09 | -18.73 | 461 | 6.13 | -17.26 | -109.5 | -294.7 | 25300 | 12500 | 5060 | 2110 | 4950 | >15600 | 7.45 x 10^12 M^−1s^−1 | 7.45 x 10^4 M^−1 | 5470 | MIC ([4]; Gram-positive): 3120 µM; CMC [10]: 0.163 mM; % Cell Viability ([9]; 2.5, 24 h): 82.9%; % Cell Viability ([9]; 5, 24 h): 62.6%; % Cell Viability ([9]; 10, 24 h): 23.0%; % Cell Viability ([9]; 20, 24 h): 18.4%; cell death by changes in cell morphology ([9]; microscopy, 10 mg/ml (Figure 5)): considerable amount of cell death; MIC ([5]; Gram-negative): 21400 µM
